The source made the active and inactive calls. No cut-off for these calls is given here.

Experimental findings from ChEMBL document CHEMBL3259541, “Synthesis and biological evaluation of antimetastatic agents predicated upon dihydromotuporamine C and its carbocyclic derivatives” (J Med Chem, 2014) are described below.

A short description of series [1]: Toxicity in immune-compromised mouse compound treated ip 5 days per week for 2 weeks. As to conditions: in vivo. It is filed as organism-based.
The subject of series [2] is Mus musculus. Kind of series: Toxicity in immune-compromised mouse assessed as adverse event at 2.5 mg/kg,ip 5 days per week for 2 weeks. Further details: dose 2.5 mg/kg. Particulars: in vivo. The format is organism-based.
Series [3] deals with L3.6pl. Kind of series: Antimetastatic activity against human L3.6PL cells injected into pancreas of immune-compromised mouse assessed as liver micrometastasis at 2.5 mg/kg,ip 5 days per week for 2 weeks after 7 days of tumor cells inoculation by microscopically. It is filed as functional, organism-based. Further details: dose 2.5 mg/kg. In outline:
(§1)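 Nu/nu mice engrafted with human L3.6pl pancreatic tumor cells; vehicle or compound given ip 5 days/week for 2 weeks (10 injections; 2.50 mg/kg for one agent, 2.66 mg/kg equimolar for the other), n=7 per group. Livers collected at termination; micrometastasis incidence and size scored macroscopically and on sections by H&E, human Ki67 and human cytokeratin-18 immunohistochemistry.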

Series [4] concerns L3.6pl. Kind of series: Effect on intracellular ceramide population in human L3.6PL cells assessed as sphingomyelin N15:0 level measured per mg of protein at 0.6 uM after 48 hrs incubation by mass spectrometry analysis (reference value: 0.09 +/- 0.02 nmol). The format is functional.
Series [5] deals with L3.6pl. Put plainly: Effect on intracellular ceramide population in human L3.6PL cells assessed as sphingomyelin N19:0 level measured per mg of protein at 0.6 uM after 48 hrs incubation by mass spectrometry analysis (reference value: 0.01 +/- 0.01 nmol). The format is functional.
In series [6] the test system is L3.6pl. Put plainly: Effect on intracellular ceramide population in human L3.6PL cells assessed as sphingomyelin N24:3 level measured per mg of protein at 0.6 uM after 48 hrs incubation by mass spectrometry analysis (reference value: 0.05 +/- 0.02 nmol). The format is functional.
The subject of series [7] is L3.6pl. Kind of series: Effect on intracellular ceramide population in human L3.6PL cells assessed as sphingomyelin N24:2 level measured per mg of protein at 0.6 uM after 48 hrs incubation by mass spectrometry analysis (reference value: 0.25 +/- 0.09 nmol). It is filed as functional.
Series [8] concerns L3.6pl. Put plainly: Effect on intracellular ceramide population in human L3.6PL cells assessed as sphingomyelin N24:1 level measured per mg of protein at 0.6 uM after 48 hrs incubation by mass spectrometry analysis (reference value: 0.85 +/- 0.38 nmol). The format is functional.
Series [9] concerns L3.6pl. Put plainly: Effect on intracellular ceramide population in human L3.6PL cells assessed as ceramide N22:1 level measured as contribution to total ceramide population at 0.6 uM after 48 hrs incubation by mass spectrometry analysis relative to untreated control.
In series [10] the test system is L3.6pl. Put plainly: Antimetastatic activity against human L3.6PL cells injected into pancreas of immune-compromised mouse assessed as liver micrometastasis at 2.5 mg/kg,ip 5 days per week for 2 weeks after 7 days of tumor cells inoculation by Hematoxylin and eosin staining.
The test system of series [11] is L3.6pl. Kind of series: Antimetastatic activity against human L3.6PL cells injected into pancreas of immune-compromised mouse assessed as liver micrometastasis at 2.5 mg/kg,ip 5 days per week for 2 weeks after 7 days of tumor cells inoculation by human Ki67 immunohistochemical staining.
The test system of series [12] is Mus musculus. Put plainly: Toxicity in immune-compromised mouse assessed as adverse event at 2.66 mg/kg,ip 5 days per week for 2 weeks. It is filed as organism-based. Also noted: dose 2.66 mg/kg. Particulars: in vivo.
Series [13] deals with L3.6pl. Kind of series: Antimetastatic activity against human L3.6PL cells injected into pancreas of immune-compromised mouse assessed as liver micrometastasis at 2.66 mg/kg,ip 5 days per week for 2 weeks after 7 days of tumor cells inoculation by microscopically. The format is functional, organism-based. Further details: dose 2.66 mg/kg. In outline:
as §1

The subject of series [14] is L3.6pl. Kind of series: Antimigratory activity against human L3.6PL cells assessed as cell migration inhibition after 48 hrs incubation by wound healing assay in presence of 250 uM aminoguanidine treated 24 hrs prior compound addition. The format is functional, cell-based.
In series [15] the test system is L3.6pl. Put plainly: Antimetastatic activity against human L3.6PL cells injected into pancreas of immune-compromised mouse assessed as liver micrometastasis at 2.66 mg/kg,ip 5 days per week for 2 weeks after 7 days of tumor cells inoculation by Hematoxylin and eosin staining.
Series [16] has as its system L3.6pl. Kind of series: Antimetastatic activity against human L3.6PL cells injected into pancreas of immune-compromised mouse assessed as liver micrometastasis at 2.66 mg/kg,ip 5 days per week for 2 weeks after 7 days of tumor cells inoculation by human Ki67 immunohistochemical staining.

On to `Cl.NCCCNCCCN1CCCCCCCCCCCCCC1`, for which the MTD at 2 weeks in [1] is 2.5 mg/kg. Also, the Activity result with Mus musculus [2] was “Non-toxic”; with L3.6pl [4] it was 0.15 nmol; in the series on L3.6pl [5], 0.02 nmol; in the series on L3.6pl [6], 0.06 nmol; in the series on L3.6pl [7], 0.27 nmol; in the series with L3.6pl [8] it was 0.99 nmol. Besides, the result in the series with L3.6pl [3], with L3.6pl [10] and in the series with L3.6pl [11] was inactive. The “fold change (FC)” value in the series on L3.6pl [9] was 2.8.
In the case of `Cl.NCCCNCCCNCC1CCCCCCCCCCCCCC1`, the Activity result with Mus musculus [12] was “Non-toxic”; with L3.6pl [4], 0.17 nmol; in the series with L3.6pl [5] it was 0.02 nmol; in the series with L3.6pl [6], 0.06 nmol; in the series on L3.6pl [7], 0.31 nmol; in the series on L3.6pl [8], 1.1 nmol. Moreover, the result in the series with L3.6pl [13], with L3.6pl [15] and with L3.6pl [16] was Active. The inhibition result in the series on L3.6pl [14] was “Dose-dependent effect”.
